Reference: ChEMBL document CHEMBL1144184, “Preparation and biological evaluation of 5-substituted retinoic acids” (2008)
Active and inactive are the calls of the source. No cut-off for these calls is given here.

Experiments:
HL-60 [1] = assay: Induction of apoptosis in human HL-60 cells assessed as DNA fragmentation by agarose gel electrophoresis; format: functional, cell-based
Procedure, shortened: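 HL-60 cells exposed to increasing retinoid concentrations. DNA isolated from each culture, run on a 2% agarose gel, stained with ethidium bromide and viewed under UV. Laddering scored as positive or negative.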

HL-60 [2] = assay: Antiproliferative activity against human HL-60 cells assessed as cell cycle distribution at 0.0001 uM to 1 uM after 3 days by FACS relative to ATRA; format: functional
Procedure, shortened: (§1)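 HL-60 cells (RPMI-1640, 10% dextran-coated charcoal-treated FCS, kanamycin; S-phase synchronized twice with 2.5 mM thymidine) seeded 10⁵ cells/well and exposed to retinoids for 3 days at 37 °C, 5% CO₂. Cells permeabilized with 0.2% Triton-X plus RNase (37 °C, 1 h), stained with propidium iodide (4 °C, 20 min), and cell cycle phases quantified by flow cytometry (488 nm argon laser).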

HL-60 [3] = assay: Induction of human HL-60 cell differentiation assessed as cell surface CD11b antigen expression measured as mean fluorescence index at 0.0001 uM to 1 uM after 3 days by FACS relative to ATRA; format: functional
Procedure, shortened: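 Thymidine-synchronized HL-60 cells, 10⁵ cells/well, cultured 3 days with retinoids (10^-10–10^-6 M) in RPMI-1640. CD11b surface expression quantified by flow cytometry (excitation 490 nm, emission 520 nm), 10⁴ cells counted per treatment. Readout is mean fluorescence index (% fluorescent cells × mean intensity), normalized to ATRA values.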

HL-60 [4] = assay: Cell cycle arrest in human HL-60 cells assessed as accumulation at G0/G1 phase at 10 pM to 1 uM by FACS; format: functional, cell-based; procedure, shortened: as §1
[5] = biological target: T1, Retinoic acid receptor beta (Homo sapiens) (UniProt P10826); assay: Increase in transcriptional activity of human RARbeta receptor expressed in human MG63 cells co-transfected with pGL3-RARE at 1 uM by luciferase reporter gene assay relative to ATRA; format: cell-based; settings: MG-63, in the assay text read “relative to control” for “relative to ATRA”
T1 sequence (whole entry): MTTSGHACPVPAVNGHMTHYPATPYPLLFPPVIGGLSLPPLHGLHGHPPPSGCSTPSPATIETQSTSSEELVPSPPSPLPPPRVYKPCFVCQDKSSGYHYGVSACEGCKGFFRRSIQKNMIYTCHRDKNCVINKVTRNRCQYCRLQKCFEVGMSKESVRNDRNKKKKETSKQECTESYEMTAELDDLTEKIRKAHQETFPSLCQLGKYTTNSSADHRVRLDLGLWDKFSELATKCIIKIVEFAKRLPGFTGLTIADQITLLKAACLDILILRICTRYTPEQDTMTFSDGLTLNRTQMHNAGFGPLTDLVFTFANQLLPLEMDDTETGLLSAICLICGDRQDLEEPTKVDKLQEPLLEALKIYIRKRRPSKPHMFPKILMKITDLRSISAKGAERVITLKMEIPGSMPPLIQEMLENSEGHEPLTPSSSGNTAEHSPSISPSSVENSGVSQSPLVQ
Procedure, shortened: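 MG-63 osteosarcoma cells in DMEM with 10% charcoal-stripped FCS were seeded 2 × 10⁵/well the day before transfection. Cotransfected (Tfx-50) with human RARβ promoter–RARE3-SV40-luciferase reporter and pRL-CMV control. Retinoids applied for 2 days at 10^-6 M. Firefly luciferase normalized to Sea Pansy luciferase, expressed as fold induction over control. At least three repeats, mean ± SE.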

Activity [5] | SMILES | Activity (HL-60 [1]) | Activity (HL-60 [2]) | Activity (HL-60 [3]) | Activity (HL-60 [4])
Active | CC(/C=C/C1=C(Cc2ccc3ccccc3c2)CCCC1(C)C)=C\C=C\C(C)=C\C(=O)O | inactive | <0.81 | <0.22 | Active
Active | CC(/C=C/C1=C(CC(C)C)CCCC1(C)C)=C\C=C\C(C)=C\C(=O)O | inactive | 35 | 310 | Active
Active | CCCCC1=C(/C=C/C(C)=C/C=C/C(C)=C/C(=O)O)C(C)(C)CCC1 | inactive | 193 | 129 | Active
Active | CC(/C=C/C1=C(Cc2ccccc2)CCCC1(C)C)=C\C=C\C(C)=C\C(=O)O | inactive | 2 | 2 | Active

The next lines start with the compound.

SMILES | Activity [5] | Activity (HL-60 [1]) | Activity (HL-60 [2]) | Activity (HL-60 [3]) | Activity (HL-60 [4])
CC(=C/C=C/C(C)=C/C(=O)O)/C=C/C1=C(Cc2ccccc2)CCCC1(C)C |  | inactive | 11 | 6 | 
CC(=C/C=C/C(C)=C/C(=O)O)/C=C/C1=C(Cc2ccc3ccccc3c2)CCCC1(C)C |  | inactive | <0.81 | <0.22 | 
CC(=C/C=C/C(C)=C/C(=O)O)/C=C/C1=C(CC(C)C)CCCC1(C)C |  | inactive | 16 | 10 | 
CCCCC1=C(/C=C/C(C)=C\C=C\C(C)=C\C(=O)O)C(C)(C)CCC1 |  | inactive | 14 | 9 | 
